Compound activity as filed in PubChem BioAssay.
This is a sample that favours compounds with a hit; in the whole collection about 2.3% have one here.
PDI turbidity: blocks human protein disulfide isomerase activity. PDI insulin aggregation turbidity, A650, 90 min. inhibition, % at 10 µM. 350,000 tested, 0.052% active;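 active = mean inhibition across replicates of 30% or more, whatever share of single replicates reach that level; inconclusive = mean inhibition below 30% while every single replicate reaches 30%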
F508del corr: correctors of CFTR F508del function in bronchial epithelial cells. activity (quench increase), % at 7.58 µM. 350,000 tested, 0.36% active. CFBE cells, YFP halide quenching; stimulated with forskolin plus potentiator P3; % fluorescence drop versus neutral controls;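 active = mean added fluorescence quench of at least 8% versus neutral control, with both replicates also reaching 8%; inconclusive = only one of the mean or replicate conditions met; inactive = mean below 8% and not both replicates reaching 8%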;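 note: cells transiently co-express mutant CFTR-F508del with the halide-sensitive YFP; corrector assay measuring rescue of mutant channel to the surface after 24 h compound exposure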
ERp5 inh: blocks human ERp5 reductase activity on insulin. Q15084. ERp5 insulin aggregation, absorbance 650 nm, 90 min. inhibition, % at 9.99 µM. 350,000 tested, 0.05% active;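 active = mean replicate inhibition above about 25%, with every replicate also reaching it, limit read from the data, passing the limit was not always enough; inconclusive = only one of those two criteria met; inactive = neither criterion met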
Target sequence (Q15084 whole entry, looked up): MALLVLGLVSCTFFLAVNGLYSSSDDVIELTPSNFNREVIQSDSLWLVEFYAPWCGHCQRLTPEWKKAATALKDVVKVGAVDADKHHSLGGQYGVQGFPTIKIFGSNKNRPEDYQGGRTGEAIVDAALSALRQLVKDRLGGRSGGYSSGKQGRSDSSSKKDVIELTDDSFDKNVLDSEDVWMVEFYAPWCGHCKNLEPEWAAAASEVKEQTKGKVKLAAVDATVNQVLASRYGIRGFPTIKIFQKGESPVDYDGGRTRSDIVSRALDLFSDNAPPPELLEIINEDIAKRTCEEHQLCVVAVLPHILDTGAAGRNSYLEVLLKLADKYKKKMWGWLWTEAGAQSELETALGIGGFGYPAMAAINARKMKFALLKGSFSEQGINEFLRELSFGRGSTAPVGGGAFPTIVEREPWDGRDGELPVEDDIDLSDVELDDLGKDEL
C2C12 statin: suppression of simvastatin myotoxicity; rescue of ATP level, % at 7.49 µM; C2C12 myotubes + simvastatin, ATP luminescence, 48 h; scaled: DMSO 0, geranylgeraniol control 100; 330,000 tested, 0.78% active; AID 602340;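 active = mean ATP rescue above about 67%, or every replicate alone reaching that limit, limit read from the data, passing the limit was not always enough; inconclusive = no clear call, values can overlap the other calls; inactive = mean under the limit and some replicate under it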;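 note: myotubes were challenged with 10 µM simvastatin during compound exposure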
DENV2 CPE: inhibitors of DENV2 cytopathic effect | DENV2-infected cells, cytopathic effect rescue, plate reader | 350,000 tested, 1.7% active | AID 651640 | CPE inhibition, % at 9.99 µM; in the data active = CPE inhibition above about 20%, passing the limit was not always enough; inconclusive = no clear call, values can overlap the other calls; tested in BHK-21 cells;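 note: 0% = median of neutral control wells and 100% = median of positive control wells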
Cneo AK release: Cryptococcus neoformans lysis via adenylate kinase release | C. neoformans lysis, adenylate kinase release luminescence, 4 h; normalised: neutral wells 0, clomiphene wells 100 | 360,000 tested, 0.2% active | AID 651654 | lysis activity, % at 15 µM;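 active = mean lysis activity across replicates of at least 80%, whatever share of replicates individually reach that level; inactive = mean lysis activity below 80%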
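read-out = cell lysis signal | test system = log-phase Cryptococcus neoformans yeast cells | input = cells at 5 × 10^6 per mL | medium = fresh YPD growth medium | signal = luminescent adenylate kinase detection reagent | timing = 4 h at 37 °C static, read 1 h later | dosing = single dose | controls = Clomiphene as positive lysis control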
* marks the source's active call; other numbers are inactive results; u = inconclusive; x = no result given.

SMILES | PDI turbidity | F508del corr | ERp5 inh | C2C12 statin | DENV2 CPE | Cneo AK release
COCC(=O)N(C)C[C@@H]1Oc2ncc(C#CCC3CCCC3)cc2C(=O)N([C@H](C)CO)C[C@H]1C | x | -0.3 | 1.1 | 9.1 | -10.6 | 87.3*
Cc1cc2[nH]c3c4ccccc4nc(C)c3c2cc1C | 16.2 | -15.5 | 3.7 | -214.4 | -17.7 | -1.5
CN1C(=O)c2cc(NC(=O)C3CCCCC3)ccc2OC[C@H]2O[C@@H](CC(=O)NCCc3ccncc3)CC[C@H]21 | x | -1.6 | -2.4 | 6.1 | 5.5 | -2.9
COc1ccc(NC(=O)N[C@@H]2CC[C@H](CCn3cc(-c4ccc(F)cc4)nn3)O[C@@H]2CO)cc1 | x | 3.4 | -7.2 | 9.2 | 2.9 | 3.3
O=c1cc(CN2CCN(Cc3ccccc3)CC2)c2cc3c(cc2o1)CCC3 | -4.3 | -0.2 | 13.4 | 114.6* | -6.7 | -2.1
O=C1NC(Cc2ccc(O)cc2)c2nc3ccc(Br)cc3c(=O)n2-c2cc3ccccc3cc21 (stereo not given) | 10.4 | 8.2* | 0.3 | 2.8 | -8.6 | -4.9
COc1ccccc1CN1CC[C@H]2[C@H](CO)Nc3ccc(-c4cccc(F)c4)cc3[C@H]21 | x | -1.9 | x | 5.0 | -27.0 | 14.1
C[C@H](CO)N1C[C@H](C)[C@H](CN(C)C(=O)C2CCCCC2)Oc2ncc(-c3ccncc3)cc2C1=O | x | -3.1 | -5.2 | -2.8 | -8.9 | -1.2
COCCNC(=O)C[C@H]1CC[C@@H]2[C@H](COC[C@H](O)CN2S(=O)(=O)c2ccccc2C)O1 | x | 6.1 | -0.6 | -0.8 | -5.5 | 103.0*
COc1cccc(N=Nc2c(=O)[nH]n3c(=O)c4c([nH]c23)CCC4)c1 | -16.8 | x | x | x | x | x
COc1ccc(NC(=O)N(C)C[C@H]2Oc3c(NC(=O)c4nc5ccccc5s4)cccc3C(=O)N([C@@H](C)CO)C[C@@H]2C)cc1 | x | -3.9 | -7.2 | x | 15.4 | -8.5
C[C@H]1CN([C@@H](C)CO)C(=O)Cc2cc(NC(=O)C3CC3)ccc2O[C@H]1CN(C)Cc1ccccc1 | x | 1.3 | -0.5 | -8.2 | 1.3 | 1.1
Cc1cc(C(=O)NNC(=O)c2ccc(Cl)c(S(N)(=O)=O)c2)c(C)o1 | -1.2 | 8.7* | -0.2 | -4.3 | 6.4 | 0.0
C[C@H]1CN([C@@H](C)CO)C(=O)Cc2cc(NC(=O)Nc3cccc4ccccc34)ccc2O[C@H]1CN(C)C(=O)Nc1cccc2ccccc12 | x | -1.2 | 25.8* | -8.0 | -0.4 | -1.7
C[C@@H]1CN([C@H](C)CO)C(=O)CCCn2cc(nn2)CO[C@@H]1CN(C)C(=O)c1cc(-c2ccccc2)on1 | x | 0.3 | x | -2.6 | x | x
C[C@H]1CN([C@@H](C)CO)C(=O)c2cccc(NC(=O)Nc3ccccc3)c2O[C@@H]1CN(C)S(=O)(=O)c1cn(C)cn1 | x | -0.6 | -0.1 | x | 46.6* | 2.4
CC(=O)Nc1ccc2c(c1)C(=O)N(C)[C@H]1CC[C@H](CC(=O)Nc3cccc(C(C)C)c3)O[C@@H]1CO2 | x | 2.4 | 0.5 | -0.8 | 107.9* | 49.4
CC(=O)NC[C@@H]1[C@@H](c2ccc(-c3cccnc3)cc2)[C@H](CO)N1C(=O)C1CCC1 | x | 1.9 | x | -8.5 | 30.8* | 0.1
COc1ccccc1S(=O)(=O)N[C@@H]1CC[C@H](CC(=O)N2CCCCC2)O[C@@H]1CO | x | 0.1 | 6.9 | 2.8 | -7.0 | 1.0
C[C@@H]1CN([C@@H](C)CO)C(=O)Cc2cc(NC(=O)Nc3ccc(C(F)(F)F)cc3)ccc2O[C@H]1CN(C)S(=O)(=O)c1cccs1 | x | 5.2 | -1.7 | -21.6 | 35.4* | -1.6
NNC(=O)c1[nH]c2ccc(Cl)cc2c1-c1ccccc1 | -2.9 | 16.8* | 4.2 | x | -12.4 | x
COC(=O)C[C@H]1CC[C@H]2[C@H](COc3ccc(NC(=O)c4cc(F)cc(F)c4)cc3C(=O)N2C)O1 | x | 1.6 | x | -24.0 | 0.5 | 3.6
CCCc1cc(C(F)(F)F)c(C#N)c(=O)[nH]1 | -2.9 | x | x | -2.4 | x | 1.3
CCCCN(CCCC)S(=O)(=O)c1ccc(NC(=O)CN2CCOCC2)cc1 | 2.0 | 2.4 | 11.9 | 129.7* | -3.1 | 0.1
O=C(C[C@@H]1CC[C@@H]2[C@H](COC[C@H](O)CN2CC2CCOCC2)O1)N1CCOCC1 | x | -0.7 | -4.2 | -9.2 | 102.4* | 0.3
SMILES | PDI turbidity | F508del corr | ERp5 inh | C2C12 statin | DENV2 CPE | Cneo AK release
Cc1ccccc1S(=O)(=O)N1CC[C@@H]2[C@@H](CO)Nc3ccc(-c4cccc(C#N)c4)cc3[C@@H]21 | x | -0.1 | x | 6.4 | 64.6* | 39.8
CCCN1CCN(C(=O)Cn2cccc2C(=O)c2ccccc2)CC1 | -5.6 | x | x | -7.2 | x | -3.5
CO[C@H]1CN(C)C(=O)c2ccc(NS(C)(=O)=O)cc2OC[C@H](C)N(Cc2cccnc2)C[C@H]1C | x | -1.2 | -5.4 | -4.1 | 1.6 | -1.7
CN(C)N1C(N)=C(C#N)C(c2ccc(F)cc2)C2=C1CC(C)(C)CC2=O (stereo not given) | -3.2 | -0.1 | 2.6 | -2.1 | 8.8 | -0.3
CC(=O)N1C[C@H]2CON(C)[C@H]2C[C@H]1c1cccc(-c2ccccc2)c1 | -0.7 | 1.5 | -14.7 | 4.7 | -7.3 | 1.5
CC(=O)Nc1ccc(NC(=O)CSc2nnc(NC(=O)C3CC3)s2)cc1 | -31.3 | -1.3 | -9.0 | 8.1 | u | 0.2
CC(Sc1ccccc1)C(=O)NCC(c1ccco1)N1CCCCC1 (stereo not given) | 1.6 | -0.3 | 5.4 | -8.2 | 107.4* | -5.3
C[C@@H]1CN([C@H](C)CO)C(=O)c2cccc(NS(=O)(=O)c3cccs3)c2O[C@@H]1CN(C)Cc1ccc(-c2ccccc2)cc1 | x | -0.8 | 3.4 | 70.1* | -5.1 | -0.7
COc1ccc(Cn2nnnc2C(c2ccccc2OC)N2CCC(C(N)=O)CC2)cc1 (stereo not given) | -11.9 | x | x | 100.5* | x | -0.7
O=C(O)C[C@H]1C[C@H]2c3cc(NC(=O)NC4CCCC4)ccc3O[C@H]2[C@H](CO)O1 | x | 1.3 | 3.5 | 1.7 | 35.5* | -0.9
C[C@@H]1CN([C@H](C)CO)C(=O)c2cc(NS(=O)(=O)c3cccs3)ccc2O[C@H]1CN(C)S(C)(=O)=O | x | -0.4 | 2.2 | -13.2 | -3.3 | -3.6
COC(=O)c1c(C)noc1-c1cc(C)on1 | -2.3 | x | x | 101.7* | x | 5.0
Cc1ccnc(NC(=O)c2ccc(Cl)c(S(=O)(=O)N3CCCC3)c2)c1 | -3.9 | -1.0 | 0.1 | x | 60.7* | x
COc1ccc2nc3n(c(=O)c2c1)-c1cc2ccccc2cc1C(=O)NC3Cc1ccc(O)cc1 (stereo not given) | 21.9 | 1.8 | 5.9 | -17.9 | -11.0 | -0.3
C[C@H]1CN([C@@H](C)CO)C(=O)Cc2cc(NS(=O)(=O)c3ccc(F)cc3)ccc2O[C@@H]1CN(C)C(=O)Nc1cccc2ccccc12 | x | 0.0 | 6.6 | 16.6 | -6.4 | -3.0
CCOC(=O)[C@]12CCC=C1N(Cc1cccc3ccccc13)C(=O)[C@H](CC(=O)N1CCCC1)C2 | x | -2.1 | -4.7 | x | 37.3* | x
COc1ccc(OC)c(S(=O)(=O)NCc2cccnc2)c1 | 0.7 | x | x | 125.6* | x | 0.1
C[C@@H]1CN([C@@H](C)CO)C(=O)c2cc(-c3cncnc3)cnc2O[C@H]1CN(C)C(=O)Cc1ccccc1 | x | 2.2 | 0.6 | 13.6 | x | 80.3*
